High-throughput results deposited in PubChem BioAssay by several laboratories.
Rows were chosen to be rich in hits. Some 12% of all compounds tested hit in one or more screens of this group.
RAM network inh: yeast RAM network inhibition. inhibition, % at 50 µM. 1.8% of 190,000 active. S. cerevisiae dse1pr::URA3 reporter, 5-FOA growth OD615, 2 d; analog-sensitive cbk1-as2 kinase mutant strain;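 active = inhibition above a set limit, 3 SD over mean compound inhibition, cut at about 8.4% in these data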;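 also: inhibition rescues growth on 5-FOA so higher OD means more RAM inhibition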
Lmaj promast: Leishmania major promastigote growth inhibition. Leishmania major promastigotes, resazurin fluorescence viability. inhibition, % at 10 µM. 9% of 200,000 active. AID 1063; in the data active = inhibition above about 50%;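 also: promastigotes grown with compound for 44 hours at 28 °C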
ABCG2 inh: blocks JC-1 efflux by human ABCG2 transporter. IgMXP3 cells, flow cytometry. inhibition, % at 6.6 µM. 0.1% of 190,000 active. AID 1325;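 active = inhibition above 80%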
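Test system: IgMXP3 (ABCG2) plus far-red-tagged CCRF-Adr (ABCB1) cells / Amount: 3 million cells/mL in well / Reagent: JC-1 transporter substrate / Timing: 10 min compound exposure, 25 °C / Signal: flow cytometry, 530 nm JC-1 signal / Read-out: percent efflux inhibition, scaled nicardipine 100% to DMSO 0% / Benchmarks: nicardipine as high control, DMSO as low control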
WT yeast gro inh: growth inhibition of WT yeast, mitochondrial fusion screen. inhibition, % at 10 µM. mitochondrial fusion phenotypic screen, WT strain. 2.1% of 190,000 active. AID 1362; in the data active = inhibition above about 58%; tested in S. cerevisiae
ABCB1 inh: blocks JC-1 efflux by human ABCB1 transporter | CCRF-Adr cells, flow cytometry | inhibition, % at 6.6 µM | 0.067% of 190,000 active | AID 1326; in the data active = inhibition above about 40%;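 also: higher value means more JC-1 retained so stronger ABCB1 efflux block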
Large screens that a line does not name were inactive.

CCc1ccc2c(c1)C1(C(=O)N2)N2CCCC2C(C(=O)c2ccc3ccccc3c2)C12C(=O)Nc1ccccc12 (centres undefined)	Lmaj promast 79
C=CCn1c(Br)nc2c1c(=O)[nH]c(=O)n2C	none
Cc1[nH]nc2c1C(c1ccc(-c3ccccc3C#N)o1)C(C#N)=C(N)O2 (centres undefined)	Lmaj promast 100
CCCCC1C(=O)N(c2ccccc2)N(c2ccccc2)C1=O	none
Cc1onc(-c2c(F)cccc2Cl)c1C(=O)Nc1cccc(Cn2cccn2)c1	Lmaj promast 63
Cc1cc(Cl)c(OCCCN(C)C)c(Br)c1	Lmaj promast 79
COc1ccc(-c2c3c(=O)n(C)c(=O)n(C)c3cn2-c2cc(OC)ccc2OC)cc1	none
CCCCC(=O)NC(=S)NNC(=O)c1ccc(OC)cc1	Lmaj promast 58
Cc1ccc(C(=O)Nc2ccccc2-c2ccccc2)cc1S(=O)(=O)Nc1cccc(C)c1C	Lmaj promast 63
CNC(=O)/C(C#N)=C/c1c(N(Cc2ccccc2)Cc2ccccc2)nc2c(C)cccn2c1=O	Lmaj promast 72.0
Cc1ccccc1Cn1c(-c2cncs2)nc2ccccc21	none
O=C(Nc1ccc2nc3n(c(=O)c2c1)CCCC3)c1cc([N+](=O)[O-])ccc1F	Lmaj promast 100
CC(C)Nc1nnc(SC(C)C(=O)Nc2ccc(Cl)cn2)s1 (centres undefined)	none
CC(C)OC(=O)c1cccc(-c2ccc(C=O)o2)c1	Lmaj promast 88
Cc1c(C=O)c2ccccc2n1CC(=O)NC(C)c1ccccc1 (centres undefined)	none
CCNC(=S)N/N=C/c1ccc(OCc2ccc(C(=O)OC)cc2)cc1	none
Oc1ccccc1N=Nc1ccccc1O	Lmaj promast 100
CCCNC(=O)c1ccc(CN2CCOCC2)cc1	none
Cc1cc(C)n(CCc2nc(-c3ccc(-c4ccccc4)cc3)cs2)n1	RAM network inh 8.7
O=[N+]([O-])c1ccc(/C=N/Nc2nc(N3CCCCC3)nc(N3CCCCC3)n2)o1	Lmaj promast 100, WT yeast gro inh 70
CCOC(=O)c1sc2nc(C)nc(SCC(=O)NC(C)CCc3ccccc3)c2c1C (centres undefined)	Lmaj promast 96
O=C(CCC(=O)OC(C(=O)c1ccccc1)c1ccccc1)Nc1ccccc1 (centres undefined)	none
Cc1ccc(C)c(NC2=C(Cl)C(=O)OC2OC(C)C)c1 (centres undefined)	none
CN(Cc1ccccc1)C(=O)COC(=O)C1=NNC(=O)CC1	Lmaj promast 52
CCCOc1ccc(C(=O)NNC(=S)NC(=O)CC)cc1	Lmaj promast 95
CCOc1ccc(/C=N/OCC(=O)Nc2ccc(OCc3ccccc3)cc2)cc1OC	RAM network inh 11
COc1ccc(NC(=S)NCCCN2CCCC2)cc1Cl	none
COc1ccccc1C(=O)OCc1ccc2sc(C)nc2c1	none
O=C(CSCc1ccc(Br)cc1)Nc1ccc(S(=O)(=O)N2CCOCC2)cc1	Lmaj promast 99.9
CC1CC(C)CN(C(=O)c2ccccc2Nc2ccc(SC(F)F)cc2)C1 (centres undefined)	RAM network inh 9.0
CCN(CCCNC(=O)CC(C(=O)N1CCc2ccccc21)n1ccnc1)c1ccccc1 (centres undefined)	Lmaj promast 100
CCn1cc(C(=O)NCc2ccccc2)c(=O)c2cc(F)c(N3CCN(C(=O)c4ccco4)CC3)cc21	Lmaj promast 95
Cc1cc(C(=O)Nc2ncn[nH]2)ccc1[N+](=O)[O-]	none
COc1ccc(S(=O)(=O)N/N=c2\oc3c(OC)cccc3cc2S(=O)(=O)c2ccc(C)cc2)cc1OC	RAM network inh 11
CCOc1cc(CNc2ccc(OC)cc2)cc(Br)c1OCC(=O)NC(C)(C)C	Lmaj promast 100
Cc1cccc(OCC2CCCN(Cc3nc(C4CC4)no3)C2)c1 (centres undefined)	Lmaj promast 62
O=C(COc1ccccc1[N+](=O)[O-])Nc1ccc(N2CCN(C(=O)c3cccs3)CC2)cc1	none
CCN1CCN(c2nc(N)c([N+](=O)[O-])c(Nc3ccc(C)cc3)n2)CC1	none
COCc1cc(C)nc(SCC[N+](C)(C)CC(=O)Nc2cccc(C(F)(F)F)c2)c1C#N	none
CS(=O)(=O)N1CCC(C(=O)NCCc2ccccc2)CC1	none
CCOc1ccc(C(=O)/C=C/Nc2ccc(S(=O)(=O)Nc3onc(C)c3C)cc2)cc1	none
O=C(Nc1cccc(-c2nnc(-c3ccco3)o2)c1)c1ccccc1	none
COc1ccc(/C=N/Nc2nnc(Cc3ccc(OC)c(OC)c3)c(=O)[nH]2)cc1OC	RAM network inh 9.7, Lmaj promast 81
CCOc1cccc(-c2nnc3sc(C4CCCCC4)nn23)c1	WT yeast gro inh 71.2
Cc1cc(NC(=O)COc2ccccc2)n(-c2ccccc2)n1	none
O=[N+]([O-])c1ccc2nc(-c3ccc(Cl)cc3)[nH]c2c1	WT yeast gro inh 63
O=C(COC(=O)c1cc(S(=O)(=O)N2CCOCC2)ccc1O)NCCc1ccccc1	none
CCC(OC(=O)c1cc2sccc2n1C)C(=O)NCc1ccco1 (centres undefined)	WT yeast gro inh 75
Cc1ccc(OCc2nnc(SCC(=O)Nc3cccc4ccccc34)n2-c2ccccc2)cc1	Lmaj promast 95
S=C(NC1CCCCC1)N(CCc1ccccc1)CCc1ccccc1	WT yeast gro inh 62
O=C(CSc1ccc2c(c1)OCCO2)Nc1ncc(Cl)cc1Cl	none
Cc1cc(C)n2nc(SCC(=O)c3c(N)n(CC(C)C)c(=O)n(C)c3=O)nc2n1	none
O=C(c1ccccc1Oc1ccc(C(F)(F)F)cc1[N+](=O)[O-])N1CCOCC1	none
COc1ccc(OC)c(/C=C/C(=O)OCC(=O)Nc2cccc(C(C)=O)c2)c1	Lmaj promast 66
CCCN(CCC)S(=O)(=O)c1ccc(C(=O)Nc2nnc(CSC)o2)cc1	none
CSc1nc(O)cc(=O)n1-c1ccc(F)cc1	none
COc1ccccc1NC(=O)c1ccc2nc(-c3ccccc3)c(-c3ccccc3)nc2c1	none
Nc1[nH]nc2c1NN(c1ccc(Cl)cc1Cl)N2	none
CC(C)(C)n1nc2c(c1NC(=O)c1cc3ccccc3o1)CS(=O)(=O)C2	none
Nc1ccccc1Oc1c(F)c(F)c(Oc2ccccc2N)c(F)c1F	none
COc1ccc(NC(=O)CSc2nc3ccccc3n2-c2ccccc2)c([N+](=O)[O-])c1	Lmaj promast 70
